Measured values from ChEMBL document CHEMBL4052817 (J Med Chem, 2017).
Activity calls are given as the source filed them. No cut-off for these calls is given here.

Experiments:
[1] = Drug metabolism in mouse hepatocytes assessed as hydrolysis; format: ADME, cell-based, Hepatocyte
[2] = molecular target: Voltage-gated inwardly rectifying potassium channel KCNH2 (Homo sapiens, UniProt Q12809); test: Inhibition of human ERG up to 300 uM relative to control
Mus musculus [3] = test: AUC (infinity) in CD-1 mouse assessed as (R)-3-(5-fluoro-1H-indol-3-yl)pyrrolidine-2,5-dione at 1 mg/kg, iv by LC-MS/MS method; format: ADME, organism-based; design: dose 1 mg/kg, route intravenous, time infinity; details: in vivo
How it was run: (§1)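 Racemate given as a single 1 mg/kg IV dose to male CD-1 mice, Wistar-Han rats or beagle dogs (n=3 per species). Plasma levels of the (R)-enantiomer measured by chiral LC-MS/MS. Mean AUCinf, CLp, Vss and t1/2 reported.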

Hepatocyte = test: Induction of CYP3A4 mRNA expression in human hepatocytes at <100 uM; format: ADME, cell-based
Rattus norvegicus [4] = test: Half life in Wistar-Han rat assessed as (R)-3-(5-fluoro-1H-indol-3-yl)pyrrolidine-2,5-dione at 3 mg/kg, po; format: ADME, organism-based; details: in vivo
Mus musculus [5] = test: Half life in CD-1 mouse assessed as (R)-3-(5-fluoro-1H-indol-3-yl)pyrrolidine-2,5-dione at 3 mg/kg, po; format: ADME, organism-based; details: in vivo
Cytochrome P450 1A2 = molecular target: T1, Cytochrome P450 1A2 (Homo sapiens, UniProt P05177); test: Time-dependent inhibition of CYP1A2 (unknown origin); format: ADME
T1 sequence (P05177 whole entry): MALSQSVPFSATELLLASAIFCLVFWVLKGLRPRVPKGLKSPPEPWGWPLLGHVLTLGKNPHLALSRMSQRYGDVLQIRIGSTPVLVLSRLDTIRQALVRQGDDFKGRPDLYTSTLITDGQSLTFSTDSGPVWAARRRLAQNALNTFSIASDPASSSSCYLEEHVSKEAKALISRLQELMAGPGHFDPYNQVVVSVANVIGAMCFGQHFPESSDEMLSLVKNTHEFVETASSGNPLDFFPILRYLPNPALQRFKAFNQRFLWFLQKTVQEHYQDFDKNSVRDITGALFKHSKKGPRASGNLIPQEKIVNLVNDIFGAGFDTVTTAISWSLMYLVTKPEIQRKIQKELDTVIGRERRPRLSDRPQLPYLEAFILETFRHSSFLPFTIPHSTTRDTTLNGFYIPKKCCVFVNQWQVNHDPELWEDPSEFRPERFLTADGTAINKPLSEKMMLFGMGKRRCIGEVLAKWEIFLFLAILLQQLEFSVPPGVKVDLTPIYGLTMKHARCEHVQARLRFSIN

MC-38 = test: Antitumor activity against mouse MC38 tumor model administered as monotherapy; format: functional
Rattus norvegicus [6] = test: Tmax in Wistar-Han rat assessed as (R)-3-(5-fluoro-1H-indol-3-yl)pyrrolidine-2,5-dione at 3 mg/kg, po; format: ADME, organism-based; details: in vivo
[7] = molecular target: Tryptophan 2,3-dioxygenase (Homo sapiens, UniProt P48775); test: Inhibition of human TDO2 using tryptophan as substrate after 22 mins by LC-MS/MS method
[8] = Drug metabolism in dog hepatocytes assessed as hydrolysis; format: ADME, cell-based, Canis lupus familiaris, Hepatocyte
[9] = Drug excretion in dog urine assessed as (R)-3-(5-fluoro-1H-indol-3-yl)pyrrolidine-2,5-dione; format: ADME, Canis lupus familiaris; details: in vivo
How it was run: (§2)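 Racemate dosed to rats (urine and bile collected) and to dogs (urine collected). The percentage of the dose excreted as unchanged (R)-enantiomer was measured.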

Mus musculus [10] = test: In vivo inhibition of human IDO-1 expressed in non-tumor-bearing mouse assessed as reduction in plasma L-kynurenine levels at >= 200 mg/kg after 1 hr relative to control; format: functional
[11] = Intrinsic apparent clearance in dog hepatocytes assessed per million cells; format: ADME, cell-based, Canis lupus familiaris, Hepatocyte
Canis familiaris [12] = test: Volume of distribution at steady state in beagle dog assessed as (R)-3-(5-fluoro-1H-indol-3-yl)pyrrolidine-2,5-dione at 1 mg/kg, iv by LC-MS/MS method; format: ADME, organism-based, Canis lupus familiaris; details: in vivo
Cytochrome P450 3A4 [13] = molecular target: T2, Cytochrome P450 3A4 (Homo sapiens, UniProt P08684); test: Time/NADPH-dependent inhibition of CYP3A4 (unknown origin); format: ADME
Mus musculus [14] = test: Half life in CD-1 mouse assessed as (R)-3-(5-fluoro-1H-indol-3-yl)pyrrolidine-2,5-dione at 1 mg/kg, iv by LC-MS/MS method; format: ADME, organism-based; details: in vivo; how it was run: as §1
B16-F10 = test: Antitumor activity against mouse B16/F10 tumor model administered as monotherapy; format: functional
Canis familiaris [15] = test: Half life in beagle dog assessed as (R)-3-(5-fluoro-1H-indol-3-yl)pyrrolidine-2,5-dione at 3 mg/kg, po; format: ADME, organism-based, Canis lupus familiaris; details: in vivo
[16] = Intrinsic apparent clearance in mouse hepatocytes assessed per million cells; format: ADME, cell-based, Hepatocyte
Mus musculus [17] = test: Volume of distribution at steady state in CD-1 mouse assessed as (R)-3-(5-fluoro-1H-indol-3-yl)pyrrolidine-2,5-dione at 1 mg/kg, iv by LC-MS/MS method; format: ADME, organism-based; details: in vivo
Cytochrome P450 2C19 [18] = molecular target: T3, Cytochrome P450 2C19 (Homo sapiens, UniProt P33261); test: Time-dependent inhibition of CYP2C19 (unknown origin); format: ADME
Cytochrome P450 2D6 = Cytochrome P450 2D6 (Homo sapiens, UniProt P10635); test: Time/NADPH-dependent inhibition of CYP2D6 (unknown origin); format: ADME
Rattus norvegicus [19] = test: Cmax in Wistar-Han rat assessed as (R)-3-(5-fluoro-1H-indol-3-yl)pyrrolidine-2,5-dione at 3 mg/kg, po; format: ADME, organism-based; design: dose 3 mg/kg, route oral; details: in vivo
Rattus norvegicus [20] = test: Volume of distribution at steady state in Wistar-Han rat assessed as (R)-3-(5-fluoro-1H-indol-3-yl)pyrrolidine-2,5-dione at 1 mg/kg, iv by LC-MS/MS method; format: ADME, organism-based; details: in vivo
Cytochrome P450 2C19 [21] = molecular target: T3, Cytochrome P450 2C19; test: Time/NADPH-dependent inhibition of CYP2C19 (unknown origin); format: ADME
Cytochrome P450 3A4 [22] = molecular target: T2, Cytochrome P450 3A4; test: Time-dependent inhibition of CYP3A4 (unknown origin); format: ADME
Renca = test: Antitumor activity against mouse Renca tumor model administered as monotherapy; format: functional
Canis familiaris [23] = test: Oral bioavailability in beagle dog assessed as (R)-3-(5-fluoro-1H-indol-3-yl)pyrrolidine-2,5-dione at 3 mg/kg; format: ADME, organism-based, Canis lupus familiaris; details: in vivo
Cytochrome P450 3A4 [24] = molecular target: T2, Cytochrome P450 3A4; test: Inhibition of CYP3A4 (unknown origin); format: ADME
4T1 = test: Antitumor activity against mouse 4T1 tumor model administered as monotherapy; format: functional
Canis familiaris [25] = test: AUC (infinity) in beagle dog assessed as (R)-3-(5-fluoro-1H-indol-3-yl)pyrrolidine-2,5-dione at 3 mg/kg, po; format: ADME, organism-based, Canis lupus familiaris; design: dose 3 mg/kg, route oral, time infinity; details: in vivo
[26] = Drug excretion in rat urine assessed as (R)-3-(5-fluoro-1H-indol-3-yl)pyrrolidine-2,5-dione; format: ADME; details: in vivo; how it was run: as §2

T2 sequence (P08684 whole entry): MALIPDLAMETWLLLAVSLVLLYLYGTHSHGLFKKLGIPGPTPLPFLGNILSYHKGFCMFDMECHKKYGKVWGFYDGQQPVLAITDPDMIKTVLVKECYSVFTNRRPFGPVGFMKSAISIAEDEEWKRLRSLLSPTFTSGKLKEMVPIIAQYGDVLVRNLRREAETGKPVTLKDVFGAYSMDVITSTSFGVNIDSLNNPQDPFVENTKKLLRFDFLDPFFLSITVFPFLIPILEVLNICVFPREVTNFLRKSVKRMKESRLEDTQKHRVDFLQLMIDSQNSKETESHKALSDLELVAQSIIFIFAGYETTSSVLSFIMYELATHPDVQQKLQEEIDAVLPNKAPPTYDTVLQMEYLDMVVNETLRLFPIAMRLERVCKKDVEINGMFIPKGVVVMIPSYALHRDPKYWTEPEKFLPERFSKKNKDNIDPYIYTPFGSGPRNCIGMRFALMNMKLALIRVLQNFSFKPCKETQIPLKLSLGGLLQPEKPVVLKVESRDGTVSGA
T3 sequence (P33261 whole entry): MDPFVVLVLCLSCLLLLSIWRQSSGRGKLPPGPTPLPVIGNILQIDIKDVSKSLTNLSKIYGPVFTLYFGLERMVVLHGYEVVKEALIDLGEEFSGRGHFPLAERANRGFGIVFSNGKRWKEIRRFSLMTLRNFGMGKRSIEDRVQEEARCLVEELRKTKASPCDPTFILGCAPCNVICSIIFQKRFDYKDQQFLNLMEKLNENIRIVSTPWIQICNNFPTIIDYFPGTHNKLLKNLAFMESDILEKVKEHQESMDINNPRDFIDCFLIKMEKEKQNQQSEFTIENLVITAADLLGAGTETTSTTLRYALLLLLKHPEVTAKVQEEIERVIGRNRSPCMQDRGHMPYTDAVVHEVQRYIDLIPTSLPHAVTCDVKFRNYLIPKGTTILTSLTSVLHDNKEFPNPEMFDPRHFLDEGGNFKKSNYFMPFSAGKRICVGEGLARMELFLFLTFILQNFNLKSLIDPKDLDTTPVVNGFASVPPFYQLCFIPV
Chain of Cytochrome P450 2D6 (P10635 whole entry): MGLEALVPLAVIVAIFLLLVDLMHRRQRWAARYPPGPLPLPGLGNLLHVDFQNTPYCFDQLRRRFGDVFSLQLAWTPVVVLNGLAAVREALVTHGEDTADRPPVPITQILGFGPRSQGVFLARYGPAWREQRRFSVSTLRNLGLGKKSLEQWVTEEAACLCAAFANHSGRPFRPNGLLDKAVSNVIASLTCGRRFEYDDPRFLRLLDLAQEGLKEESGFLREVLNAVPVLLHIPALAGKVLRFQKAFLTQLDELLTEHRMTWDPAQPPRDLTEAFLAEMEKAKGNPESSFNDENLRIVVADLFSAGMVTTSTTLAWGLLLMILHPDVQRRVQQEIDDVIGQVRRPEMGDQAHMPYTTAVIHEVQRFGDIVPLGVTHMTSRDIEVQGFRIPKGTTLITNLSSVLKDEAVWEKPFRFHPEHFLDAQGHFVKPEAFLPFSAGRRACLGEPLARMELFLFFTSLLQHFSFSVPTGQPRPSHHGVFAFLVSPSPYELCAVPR
Chain of Voltage-gated inwardly rectifying potassium channel KCNH2 (Q12809 whole entry): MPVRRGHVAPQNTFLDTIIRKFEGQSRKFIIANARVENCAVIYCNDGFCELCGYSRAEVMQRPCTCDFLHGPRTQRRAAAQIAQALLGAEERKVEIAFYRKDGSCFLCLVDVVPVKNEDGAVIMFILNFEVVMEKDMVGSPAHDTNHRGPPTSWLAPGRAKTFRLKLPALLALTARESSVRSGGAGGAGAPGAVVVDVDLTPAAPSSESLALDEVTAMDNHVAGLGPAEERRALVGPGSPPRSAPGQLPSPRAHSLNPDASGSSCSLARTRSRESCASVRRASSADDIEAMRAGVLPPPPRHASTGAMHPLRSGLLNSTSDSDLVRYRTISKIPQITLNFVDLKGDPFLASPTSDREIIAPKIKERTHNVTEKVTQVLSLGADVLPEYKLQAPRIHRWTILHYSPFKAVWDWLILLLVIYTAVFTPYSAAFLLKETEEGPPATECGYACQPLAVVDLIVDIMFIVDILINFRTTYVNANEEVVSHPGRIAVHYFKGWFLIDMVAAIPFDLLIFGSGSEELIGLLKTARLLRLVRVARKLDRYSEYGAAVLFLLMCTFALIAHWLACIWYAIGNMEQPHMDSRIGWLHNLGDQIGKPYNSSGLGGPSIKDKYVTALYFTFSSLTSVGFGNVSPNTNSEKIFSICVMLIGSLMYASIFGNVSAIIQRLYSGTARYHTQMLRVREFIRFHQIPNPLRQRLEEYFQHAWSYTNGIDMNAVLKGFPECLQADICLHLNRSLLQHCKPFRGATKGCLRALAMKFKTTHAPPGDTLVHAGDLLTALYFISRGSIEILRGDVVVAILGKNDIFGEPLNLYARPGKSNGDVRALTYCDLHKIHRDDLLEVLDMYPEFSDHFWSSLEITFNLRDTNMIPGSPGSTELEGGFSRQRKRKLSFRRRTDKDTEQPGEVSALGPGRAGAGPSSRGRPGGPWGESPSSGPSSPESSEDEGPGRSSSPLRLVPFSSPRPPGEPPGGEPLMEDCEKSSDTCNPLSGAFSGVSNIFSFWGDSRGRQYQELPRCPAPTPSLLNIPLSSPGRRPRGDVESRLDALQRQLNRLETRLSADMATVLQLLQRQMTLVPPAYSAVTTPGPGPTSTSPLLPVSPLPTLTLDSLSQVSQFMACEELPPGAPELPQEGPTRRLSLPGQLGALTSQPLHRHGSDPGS
Chain of Tryptophan 2,3-dioxygenase (P48775 whole entry): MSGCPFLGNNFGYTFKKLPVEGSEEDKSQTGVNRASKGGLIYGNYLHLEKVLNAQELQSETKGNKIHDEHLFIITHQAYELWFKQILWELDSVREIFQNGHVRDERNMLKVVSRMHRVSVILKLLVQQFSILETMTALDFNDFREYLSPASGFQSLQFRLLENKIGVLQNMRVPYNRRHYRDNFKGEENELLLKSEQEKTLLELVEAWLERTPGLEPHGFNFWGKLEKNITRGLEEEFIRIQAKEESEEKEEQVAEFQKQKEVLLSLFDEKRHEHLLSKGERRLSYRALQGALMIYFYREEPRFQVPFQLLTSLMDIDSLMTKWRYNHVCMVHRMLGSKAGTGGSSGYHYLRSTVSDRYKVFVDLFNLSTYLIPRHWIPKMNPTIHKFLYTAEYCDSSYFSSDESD

## O=C1CC(c2c[nH]c3ccc(F)cc23)C(=O)N1 (stereo not drawn) [PF-06840003]
[1]
  Drug metabolism: Metabolite_Detected
[2]
  inhibition (INH): < 50%
Mus musculus [3]
  AUC: 1160 ng·h/mL
Hepatocyte
  Activity: Not Active
Rattus norvegicus [4]
  t1/2: 2.42 h
Mus musculus [5]
  t1/2: 2.48 h
Cytochrome P450 1A2
  TDI: Not Active
MC-38
  Activity: Active
Rattus norvegicus [6]
  Tmax: 1.3 h
[7]
  IC50: 140 µM
[8]
  Drug metabolism: Metabolite_Detected
[9]
  Drug excretion: < 1 %ID
Mus musculus [10]
  inhibition (INH): >=54%
[11]
  CLH(app): 10.3 µL/min
Canis familiaris [12]
  Vdss: 0.957 L/kg
Cytochrome P450 3A4 [13]
  inhibition (INH): Not Active
Mus musculus [14]
  t1/2: 2.5 h
B16-F10
  Activity: Active
Canis familiaris [15]
  t1/2: 50.4 min
[16]
  CLH(app): 2.4 µL/min
Mus musculus [17]
  Vdss: 0.787 L/kg
Cytochrome P450 2C19 [18]
  TDI: Not Active
Cytochrome P450 2D6
  inhibition (INH): Not Active
Rattus norvegicus [19]
  Cmax: 985 ng/mL
Rattus norvegicus [20]
  Vdss: 0.639 L/kg
Cytochrome P450 2C19 [21]
  inhibition (INH): Not Active
Cytochrome P450 3A4 [22]
  TDI: Not Active
Renca
  Activity: Active
Canis familiaris [23]
  F: 18.6%
Cytochrome P450 3A4 [24]
  IC50: > 100 µM
4T1
  Activity: Active
Canis familiaris [25]
  AUC: 237 ng·h/mL
[26]
  Drug excretion: < 1 %ID
